The results in this text go back to ChEMBL document CHEMBL2057082, “Discovery of N-(4-methoxy-7-methylbenzo[d]thiazol-2-yl)isonicatinamide, ML293, as a novel, selective and brain penetrant positive allosteric modulator of the muscarinic 4 (M4) receptor” (Bioorg Med Chem Lett, 2012).

Series [1] addresses T1, Muscarinic acetylcholine receptor M4 (Homo sapiens) (UniProt P08173).
T1 sequence (whole entry): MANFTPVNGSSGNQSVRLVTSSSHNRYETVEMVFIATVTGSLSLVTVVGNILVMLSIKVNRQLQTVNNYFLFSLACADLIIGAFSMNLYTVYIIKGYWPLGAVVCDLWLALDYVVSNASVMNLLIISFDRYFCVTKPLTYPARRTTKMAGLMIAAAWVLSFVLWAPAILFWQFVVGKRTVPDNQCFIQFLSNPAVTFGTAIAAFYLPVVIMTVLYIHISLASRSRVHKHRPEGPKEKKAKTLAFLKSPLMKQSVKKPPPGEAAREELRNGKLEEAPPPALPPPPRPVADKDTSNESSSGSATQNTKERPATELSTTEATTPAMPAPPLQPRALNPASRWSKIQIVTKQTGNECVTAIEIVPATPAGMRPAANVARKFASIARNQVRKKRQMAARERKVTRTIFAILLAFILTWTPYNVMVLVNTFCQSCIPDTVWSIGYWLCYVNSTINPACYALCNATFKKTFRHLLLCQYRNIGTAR
Nature of the series: (§1) Positive allosteric modulation of human M4 receptor expressed in CHO-K1 cells coexpressing Gqi5 assessed as potentiation of acetylcholine-mediated calcium mobilization incubated for 144 secs prior to acetylcholine addition by Fluo-4-AM staining. Format: functional, cell-based. A digest of the protocol:
(§2)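 hM4 stably cotransfected with chimeric Gqi5 in CHO-K1 cells. Cells plated overnight at 37 °C, loaded with Fluo-4 AM for 45 min at 37 °C in HBSS/20 mM HEPES/2.5 mM probenecid. Compound pretreated 144 s (0.3% DMSO final), then EC20 ACh, then EC80 ACh 86 s later; kinetic fluorescence at 37 °C.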
Background: Calcium flux is commonly read through the fluorescence of an indicator in the cells.

Series [2] deals with T2, Muscarinic acetylcholine receptor M4 (Homo sapiens, UniProt P08173).
T2 sequence (P08173 whole entry): T1 sequence (whole entry)
The series is described as §1. Format: functional, cell-based. In outline: as §2

In series [3] the target is T1, Muscarinic acetylcholine receptor M4 (Homo sapiens). Nature of the series: Positive allosteric modulation of human M4 receptor expressed in CHO-K1 cells coexpressing Gqi5 assessed as potentiation of acetylcholine-mediated calcium mobilization incubated for 144 secs prior to acetylcholine addition by Fluo-4-AM staining relative to acetylcholine. Type of series: functional, cell-based. A digest of the protocol: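 hM4-Gqi5 CHO-K1 cells, plated overnight, loaded with Fluo-4 AM (45 min, 37 °C). Compound (0.3% DMSO final) preincubated 144 s, then ACh EC20 added, and EC80 added 86 s later; 1 mM ACh wells for normalization. Calcium read at 37 °C, normalized to baseline and then to maximal ACh response. EC50 from four-parameter logistic fit; three independent determinations in triplicate.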

The nature of series [4]: Plasma clearance in rat. Format: ADME, organism-based.

Active and inactive are the calls of the source. No cut-off for these calls is given here.

As to `COc1ccc(C)c2sc(NC(C)=O)nc12`, the pEC50 entry in series [1] is “inactive”. Turning to `COc1ccc(C)c2sc(NC(=O)C3=COCCO3)nc12`, the EC50 in series [2] was 1.82 µM. The %max in series [3] was determined as 55.7%. `COc1ccc2nc(NC(=O)c3ccncc3)sc2n1`: the pEC50 result in series [1] was “inactive”. `COc1ccc(CNC(=O)c2sc3nc(C)cc(C)c3c2N)cc1`: in series [4], the clearance was > 100 mL/min/kg. For the molecule `O=C(Nc1nc2ccccc2s1)C1CCCCO1` (configuration not stated), in series [1], the pEC50 entry is “inactive”.

On to `COc1cccc2sc(NC(=O)c3ccncc3)nc12`, for which, in series [2], the EC50 was 2.82 µM. Moreover, the %max in series [3] stood at 36.5%. With `O=C(Nc1nc2cccnc2s1)c1cnccn1`, in series [1], the pEC50 result is “inactive”. Regarding `COc1ccc(C)c2sc(NC(=O)NC3CCC3)nc12`, in series [1], the pEC50 entry was “inactive”.

Turning to `COc1ccc(C)c2sc(NS(=O)(=O)c3cnn(C)c3)nc12`, in series [1], the pEC50 result is “inactive”. Regarding `COc1ccc(C)c2sc(NC(=O)C3CCC3)nc12`, in series [2], the EC50 was > 10 µM. In addition, the %max in series [3] came to 52.2%.

For the molecule `COc1ccc(C)c2sc(NC(=O)C3CCCCC3)nc12`, in series [2], the EC50 is > 10 µM. The %max in series [3] stood at 43.7%. Consider `COc1ccc(C)c2sc(NC(=O)CCc3ccccc3)nc12`, for which the pEC50 entry in series [1] was “inactive”.

For the molecule `COc1ccc(C)c2sc(NC(=O)C3CCCC3)nc12`, the EC50 in series [2] was > 10 µM. Moreover, in series [3], the %max worked out at 45%. In the case of `COc1ccc(C)c2sc(NC(=O)N3CCCC3)nc12`, in series [2], the half-maximal effective concentration (EC50) was > 10 µM. The %max in series [3] was 43.5%. For `CCCCC1CC1C(=O)Nc1nc2c(OC)ccc(C)c2s1` (configuration not stated), the pEC50 entry in series [1] is “inactive”.

With `Cc1cc(OCc2ccncc2)nc2sc(C(=O)NCc3cccc(F)c3F)c(N)c12`, the clearance in series [4] was > 100 mL/min/kg. `COc1ccc(C)c2sc(NC(=O)C3CC3)nc12`: the EC50 in series [2] is > 10 µM. In series [3], the %max worked out at 61.5%. On to `O=C(Nc1nc2cccnc2s1)C1CCC1`, for which the pEC50 result in series [1] is “inactive”.

`COc1ccc(C)c2sc(NC(=O)Nc3ccncc3)nc12`: the pEC50 entry in series [1] is “inactive”. On to `COc1ccc(C)c2sc(C(=O)NC3CC3)nc12`, for which the 50% effective concentration (EC50) in series [2] was 7.76 µM. The %max in series [3] was found to be 35.6%. For the molecule `Cc1nc2sc(C(=O)NCc3ccncc3)c(N)c2c(C)c1Cl`, the clearance in series [4] is > 100 mL/min/kg.

For the molecule `COc1ccc(C)c2sc(NC(=O)CC3CC3)nc12`, the pEC50 entry in series [1] was “inactive”. With `COc1ccc(C)c2sc(NC(=O)NC3CC3)nc12`, in series [2], the EC50 is > 10 µM. The %max in series [3] was 39.3%.

On to `COCC(=O)Nc1nc2c(OC)ccc(C)c2s1`, for which the EC50 in series [2] is > 10 µM. In addition, the %max in series [3] amounted to 43.2%.

As to `COc1ccc(C)c2sc(NC(=O)NC3CCCC3)nc12`, the EC50 in series [2] is 7.08 µM. Also, the %max in series [3] is 36.5%. Turning to `O=C(Nc1nc2cccnc2s1)C1CCCC1`, the pEC50 result in series [1] is “inactive”. In the case of `COc1ccc(C)c2sc(C(=O)Nc3ccc(C)nc3)nc12`, in series [1], the pEC50 result was “inactive”. Regarding `COc1ccc(C)c2sc(NS(=O)(=O)c3ccc4occc4c3)nc12`, in series [1], the pEC50 entry was “inactive”. On the same count and under the same terms, the result for `COc1ccc(C)c2sc(NS(=O)(=O)c3cc(C)ccn3)nc12` reads “inactive”; that for `COc1ccc(C)c2sc(NC(=O)c3ccc(C)cc3)nc12`, “inactive”; that for `COc1ccc(C)c2sc(NC(=O)CC(C)(C)C)nc12`, “inactive”.

Turning to `COc1ccc(C)c2sc(NC(=O)c3cnccn3)nc12`, in series [2], the EC50 is 1.12 µM. In addition, the %max in series [3] came to 38.2%. As to `COc1ccc(C)c2sc(NC(=O)c3c(F)cccc3F)nc12`, in series [1], the pEC50 entry was “inactive”.

For `COc1ccc(C)c2sc(NC(=O)c3ccc(F)cc3F)nc12`, in series [1], the pEC50 result is “inactive”.

`COc1ccc(C)c2sc(NC(=O)c3ccccn3)nc12`: the pEC50 entry in series [1] is “inactive”. Same read-out and setting: the result for `COc1ccc(C)c2sc(C(=O)NCc3ccncc3)nc12` reads “inactive”. Take `COc1ccc(C)c2sc(C(=O)NC3CCCCC3)nc12`: the pEC50 result in series [1] was “inactive”. As for `COc1ccc(C)c2sc(NC(=O)C3CCCCO3)nc12` (configuration not stated), in series [2], the concentration giving a half-maximal response (EC50) is > 10 µM. The %max in series [3] was found to be 64.1%. The corresponding values for `COc1ccc(C)c2sc(NC(=O)c3ccco3)nc12` are 1.35 µM and 51.8%.

As for `COc1ccc(C)c2sc(NS(=O)(=O)c3ccc(F)cc3F)nc12`, in series [1], the pEC50 result was “inactive”. The same measure, in the same setting: the result for `COc1ccc(C)c2sc(NS(=O)(=O)c3ccc(C(F)(F)F)cc3)nc12` reads “inactive”. Same read-out and setting: the result for `COc1ccc(C)c2sc(NC(=O)c3ccc(F)cc3)nc12` reads “inactive”; that for `COc1ccc(C)c2sc(NS(=O)(=O)c3cccc(Cl)c3)nc12`, “inactive”. For the molecule `CCCC(=O)Nc1nc2c(OC)ccc(C)c2s1`, the half-maximal effective concentration (EC50) in series [2] is > 10 µM. Further, in series [3], the %max came to 52.5%.

Turning to `O=C(Nc1nc2cccnc2s1)c1cccnn1`, the pEC50 entry in series [1] is “inactive”.

`COc1ccc(C)c2sc(NC(=O)N3CCCCC3)nc12`: the pEC50 result in series [1] was “inactive”. As for `COc1ccc(C)c2sc(NC(=O)C3CCCOC3)nc12` (configuration not stated), the EC50 in series [2] was > 10 µM. Also, the %max in series [3] is 44%. As to `COc1ccc(C)c2sc(NC(=O)c3ccc(F)c(F)c3)nc12`, the pEC50 result in series [1] was “inactive”. Still for that read-out and setting: the result for `COc1ccc(C)c2sc(NC(=O)C3=C(C)OCCO3)nc12` reads “inactive”. As to `COc1ccc(C)c2sc(NC(=O)c3cccnc3)nc12`, in series [2], the half-maximal effective concentration (EC50) was 2.34 µM. Besides, the %max in series [3] came to 37.6%. Regarding `COc1ccc(C)c2sc(NC(=O)C3CC3C)nc12` (configuration not stated), the EC50 in series [2] was > 10 µM. Besides, the %max in series [3] stood at 66.5%. Regarding `COc1ccc(C)c2sc(NS(=O)(=O)c3cccc(C)c3)nc12`, the pEC50 result in series [1] is “inactive”. Same read-out and setting: the result for `COc1ccc(C)c2sc(NC(=O)c3cc(F)cc(F)c3)nc12` reads “inactive”; that for `COc1ccc(C)c2sc(NC(=O)NCc3ccncc3)nc12`, “inactive”.

What is called EC50 is the concentration at which the effect is half-maximal. A word on the clearance: it is a measure of how efficiently the substance is removed, as volume per time. Read a high clearance as a high capacity for elimination.
